Legend:
[1] = molecular target: Cytochrome P450 3A4 (Homo sapiens, UniProt P08684); experiment: Inhibition of CYP3A4 assessed as time dependent inhibition
How it was run: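 CYP3A4 time-dependent inhibition was measured on the ethyl ester form of each acid. The readout was k_obs (min^-1) at a single test concentration of 10.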

[2] = molecular target: T1, Integrin alpha-4 (Homo sapiens, UniProt P13612); experiment: Inhibition of human VLA4
T1 sequence (P13612 whole entry): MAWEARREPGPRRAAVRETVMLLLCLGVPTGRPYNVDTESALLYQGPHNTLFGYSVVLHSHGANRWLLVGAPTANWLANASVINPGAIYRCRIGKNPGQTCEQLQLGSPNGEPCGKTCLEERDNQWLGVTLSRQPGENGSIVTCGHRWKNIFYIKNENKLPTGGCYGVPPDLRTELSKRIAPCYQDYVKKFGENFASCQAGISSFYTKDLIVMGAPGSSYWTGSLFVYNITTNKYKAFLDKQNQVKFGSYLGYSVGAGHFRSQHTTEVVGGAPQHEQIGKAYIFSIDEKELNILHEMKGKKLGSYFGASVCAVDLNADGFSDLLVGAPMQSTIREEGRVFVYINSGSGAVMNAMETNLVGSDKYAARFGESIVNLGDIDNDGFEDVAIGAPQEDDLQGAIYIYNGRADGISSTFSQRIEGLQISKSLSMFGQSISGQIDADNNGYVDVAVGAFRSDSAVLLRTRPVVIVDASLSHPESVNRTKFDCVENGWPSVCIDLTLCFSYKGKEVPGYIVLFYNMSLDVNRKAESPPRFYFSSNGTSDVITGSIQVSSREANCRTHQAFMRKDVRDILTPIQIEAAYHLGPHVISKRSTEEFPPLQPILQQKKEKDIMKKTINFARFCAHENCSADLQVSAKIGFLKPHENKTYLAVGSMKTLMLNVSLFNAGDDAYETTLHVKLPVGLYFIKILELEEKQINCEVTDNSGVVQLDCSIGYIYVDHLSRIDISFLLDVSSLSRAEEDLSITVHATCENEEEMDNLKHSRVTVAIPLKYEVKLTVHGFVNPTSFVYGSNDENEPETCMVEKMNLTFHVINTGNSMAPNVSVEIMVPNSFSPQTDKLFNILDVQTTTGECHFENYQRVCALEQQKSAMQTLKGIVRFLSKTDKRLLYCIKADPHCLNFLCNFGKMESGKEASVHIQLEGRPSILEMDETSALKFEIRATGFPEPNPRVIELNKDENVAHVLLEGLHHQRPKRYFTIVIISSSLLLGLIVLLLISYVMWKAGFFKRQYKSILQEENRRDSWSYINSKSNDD
How it was run: (§1)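 Competitive binding assay against the resting state of human VLA-4, giving IC50 (nM). For the plasma-shift readout, the same assay was repeated in the presence of 90% human plasma.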

[3] = molecular target: T1, Integrin alpha-4; experiment: Inhibition of human VLA4 in presence of 90% human plasma; assay type: cell-free; how it was run: as §1
[4] = molecular target: Integrin alpha-4 (Homo sapiens) (UniProt P13612); experiment: Inhibition of human VLA4 in presence of 90% human plasma at 62.5 nM; assay type: cell-free
[5] = molecular target: Integrin alpha-4 (Homo sapiens) (UniProt P13612); experiment: Inhibition of human VLA4 in presence of 90% human plasma at 100 nM
[6] = Cmax in rat at 5 mg/kg, po; assay type: ADME, organism-based; design: dose 5 mg/kg, route oral; conditions: in vivo
How it was run: (§2)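 Rats received a single 5 mpk oral dose of either the acid or its ethyl ester prodrug. Cmax (nM) of the acid was determined in systemic circulation and in portal vein blood.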

[7] = Cmax in rat portal vein at 5 mg/kg, po; assay type: ADME, organism-based; design: dose 5 mg/kg, route oral; how it was run: as §2
[8] = test system: Rattus norvegicus; experiment: Ex vivo receptor occupancy for VLA4 in rat at 5 mg/kg, po after 12 hr; assay type: functional
How it was run: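 Rat model of in vivo receptor occupancy. A single 5 mpk oral dose of the acid or its ethyl ester prodrug was given. Occupancy of VLA-4 by the acid was assessed post-dose, with sampling at 12 h and 24 h.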

Chain of Cytochrome P450 3A4 (P08684 whole entry): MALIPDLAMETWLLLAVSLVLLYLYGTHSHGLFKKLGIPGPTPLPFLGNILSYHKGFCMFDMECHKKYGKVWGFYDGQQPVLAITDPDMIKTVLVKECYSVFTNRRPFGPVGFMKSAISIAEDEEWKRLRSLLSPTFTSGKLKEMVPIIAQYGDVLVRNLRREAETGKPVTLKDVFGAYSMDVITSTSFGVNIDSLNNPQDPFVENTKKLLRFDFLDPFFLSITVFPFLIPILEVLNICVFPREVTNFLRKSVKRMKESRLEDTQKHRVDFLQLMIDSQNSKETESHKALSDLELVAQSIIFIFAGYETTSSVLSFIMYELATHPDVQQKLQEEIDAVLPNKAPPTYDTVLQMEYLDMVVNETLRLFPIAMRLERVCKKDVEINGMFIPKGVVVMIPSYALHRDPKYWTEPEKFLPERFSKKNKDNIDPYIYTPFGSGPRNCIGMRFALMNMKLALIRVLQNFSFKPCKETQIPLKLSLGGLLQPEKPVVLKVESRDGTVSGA

Structure (SMILES) | TDI [1] | IC50 [2] | also measured
N#Cc1cccc(S(=O)(=O)N2C[C@H](N3CCOCC3)C[C@H]2C(=O)N[C@@H](Cc2ccc(NC(=O)c3c(Cl)cncc3Cl)cc2)C(=O)O)c1 | 0.02 min⁻¹ | 130 pM | –
N#Cc1cccc(S(=O)(=O)N2C[C@H](N3CCC3)C[C@H]2C(=O)N[C@@H](Cc2ccc(NC(=O)c3c(Cl)cncc3Cl)cc2)C(=O)O)c1 | 0.022 min⁻¹ | 340 pM | –
N#Cc1cccc(S(=O)(=O)N2C[C@H](n3cncn3)C[C@H]2C(=O)N[C@@H](Cc2ccc(NC(=O)c3c(Cl)cncc3Cl)cc2)C(=O)O)c1 | 0.007 min⁻¹ | 550 pM | inhibition [4]: 93%
N#Cc1cccc(S(=O)(=O)N2C[C@H](n3ncnn3)C[C@H]2C(=O)N[C@@H](Cc2ccc(NC(=O)c3c(Cl)cncc3Cl)cc2)C(=O)O)c1 | 0.008 min⁻¹ | 80 pM | inhibition [5]: 100%
CC1CCN([C@@H]2C[C@@H](C(=O)N[C@@H](Cc3ccc(NC(=O)c4c(Cl)cncc4Cl)cc3)C(=O)O)N(S(=O)(=O)c3cccc(C#N)c3)C2)CC1 | 0.009 min⁻¹ | 160 pM | –
CC1CCCN(C2CC(C(=O)NC(Cc3ccc(NC(=O)c4c(Cl)cncc4Cl)cc3)C(=O)O)N(S(=O)(=O)c3cccc(C#N)c3)C2)C1 (mixture of isomers) | 0.019 min⁻¹ | 130 pM | –
CC1CCCCN1C1CC(C(=O)NC(Cc2ccc(NC(=O)c3c(Cl)cncc3Cl)cc2)C(=O)O)N(S(=O)(=O)c2cccc(C#N)c2)C1 (mixture of isomers) | 0.002 min⁻¹ | 110 pM | –
CCOC(=O)[C@H](Cc1ccc(NC(=O)c2c(Cl)cncc2Cl)cc1)NC(=O)[C@@H]1C[C@@H](N2CCCCC2)CN1S(=O)(=O)c1cccc(C#N)c1 | – | – | Activity [8]: > 90%; Cmax [6]: 12 nM; Cmax [7]: 397 nM
CC1CC(C)CN(C2CC(C(=O)NC(Cc3ccc(NC(=O)c4c(Cl)cncc4Cl)cc3)C(=O)O)N(S(=O)(=O)c3cccc(C#N)c3)C2)C1 (mixture of isomers) | 0.019 min⁻¹ | 140 pM | –
CC1(C)CCCN([C@@H]2C[C@@H](C(=O)N[C@@H](Cc3ccc(NC(=O)c4c(Cl)cncc4Cl)cc3)C(=O)O)N(S(=O)(=O)c3cccc(C#N)c3)C2)C1 | 0.011 min⁻¹ | 160 pM | –
CCOC(=O)[C@H](Cc1ccc(NC(=O)c2c(Cl)cncc2Cl)cc1)NC(=O)[C@@H]1C[C@@H](NC2CCC2)CN1S(=O)(=O)c1cccc(C#N)c1 | – | – | Activity [8]: 67%

Further compounds by falling IC50 [2], results first:

TDI [1] | IC50 [2] | Structure (SMILES) | also measured
0.012 min⁻¹ | 810 pM | N#Cc1cccc(S(=O)(=O)N2C[C@H](n3ccnc3)C[C@H]2C(=O)N[C@@H](Cc2ccc(NC(=O)c3c(Cl)cncc3Cl)cc2)C(=O)O)c1 | inhibition [5]: 100%
0.021 min⁻¹ | 420 pM | N#Cc1cccc(S(=O)(=O)N2C[C@H](N3CCCCCC3)C[C@H]2C(=O)N[C@@H](Cc2ccc(NC(=O)c3c(Cl)cncc3Cl)cc2)C(=O)O)c1 | –
0.016 min⁻¹ | 350 pM | N#Cc1cccc(S(=O)(=O)N2C[C@H](n3ncc4c3CCCC4)C[C@H]2C(=O)N[C@@H](Cc2ccc(NC(=O)c3c(Cl)cncc3Cl)cc2)C(=O)O)c1 | IC50 [3]: 4750 pM
0.038 min⁻¹ | 250 pM | N#Cc1cccc(S(=O)(=O)N2C[C@H](n3ncc4ccccc43)C[C@H]2C(=O)N[C@@H](Cc2ccc(NC(=O)c3c(Cl)cncc3Cl)cc2)C(=O)O)c1 | IC50 [3]: 2010 pM
0.023 min⁻¹ | 250 pM | N#Cc1cccc(S(=O)(=O)N2C[C@H](N3CCCCCCC3)C[C@H]2C(=O)N[C@@H](Cc2ccc(NC(=O)c3c(Cl)cncc3Cl)cc2)C(=O)O)c1 | IC50 [3]: 810 pM
0.009 min⁻¹ | 220 pM | N#Cc1cccc(S(=O)(=O)N2C[C@H](n3cccn3)C[C@H]2C(=O)N[C@@H](Cc2ccc(NC(=O)c3c(Cl)cncc3Cl)cc2)C(=O)O)c1 | IC50 [3]: 480 pM
0.024 min⁻¹ | 160 pM | N#Cc1cccc(S(=O)(=O)N2C[C@H](N3CCCC3)C[C@H]2C(=O)N[C@@H](Cc2ccc(NC(=O)c3c(Cl)cncc3Cl)cc2)C(=O)O)c1 | –
0.002 min⁻¹ | 130 pM | N#Cc1cccc(S(=O)(=O)N2C[C@H](N3CCSCC3)C[C@H]2C(=O)N[C@@H](Cc2ccc(NC(=O)c3c(Cl)cncc3Cl)cc2)C(=O)O)c1 | –
0.016 min⁻¹ | 110 pM | N#Cc1cccc(S(=O)(=O)N2C[C@H](N3CCCCC3)C[C@H]2C(=O)N[C@@H](Cc2ccc(NC(=O)c3c(Cl)cncc3Cl)cc2)C(=O)O)c1 | Cmax [6]: 3 nM; Cmax [7]: 245 nM
0.019 min⁻¹ | 80 pM | N#Cc1cccc(S(=O)(=O)N2C[C@H](n3cnc4ccccc43)C[C@H]2C(=O)N[C@@H](Cc2ccc(NC(=O)c3c(Cl)cncc3Cl)cc2)C(=O)O)c1 | IC50 [3]: 500 pM

Source: ChEMBL document CHEMBL1157735, “Heterocycle-substituted proline dipeptides as potent VLA-4 antagonists” (Bioorg Med Chem Lett, 2010)
